The values that follow come from ChEMBL document CHEMBL4007505 (J Med Chem, 2017).

Assay [1] concerns the target T1, Sodium-dependent dopamine transporter (Homo sapiens, UniProt Q01959). Kind of assay: Enhancing of [3H]WIN35,428 binding to recombinant human DAT expressed in HEK293 cell membranes at 10 uM pre-incubated for 10 mins before radioligand addition and measured 90 mins after radioligand addition by micro beta scintillation counting analysis relative to control.
Assay [2] has as its target T2, Adenosine receptor A3 (Mus musculus) (UniProt Q61618).
T2 sequence (whole entry): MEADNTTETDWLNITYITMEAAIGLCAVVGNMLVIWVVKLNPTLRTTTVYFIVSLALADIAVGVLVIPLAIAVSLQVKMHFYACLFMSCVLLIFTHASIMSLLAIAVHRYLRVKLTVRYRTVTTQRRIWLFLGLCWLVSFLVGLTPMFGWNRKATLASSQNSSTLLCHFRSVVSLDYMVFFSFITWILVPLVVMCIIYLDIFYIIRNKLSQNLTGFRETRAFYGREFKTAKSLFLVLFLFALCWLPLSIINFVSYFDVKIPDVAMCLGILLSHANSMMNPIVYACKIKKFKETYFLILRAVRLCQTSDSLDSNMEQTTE
Kind of assay: Displacement of [125I]N6-(4-amino-3-iodobenzyl)adenosine-5'-N-methyluronamide from mouse A3AR expressed in HEK293T cells at 10 uM pre-incubated for 10 mins before radioligand addition and measured 90 mins after radioligand addition by micro beta scintillation counting analysis relative to control. Format: cell-based.

In assay [3] the target is T3, Adenosine receptor A3 (Homo sapiens, UniProt P0DMS8).
T3 sequence (P0DMS8 whole entry): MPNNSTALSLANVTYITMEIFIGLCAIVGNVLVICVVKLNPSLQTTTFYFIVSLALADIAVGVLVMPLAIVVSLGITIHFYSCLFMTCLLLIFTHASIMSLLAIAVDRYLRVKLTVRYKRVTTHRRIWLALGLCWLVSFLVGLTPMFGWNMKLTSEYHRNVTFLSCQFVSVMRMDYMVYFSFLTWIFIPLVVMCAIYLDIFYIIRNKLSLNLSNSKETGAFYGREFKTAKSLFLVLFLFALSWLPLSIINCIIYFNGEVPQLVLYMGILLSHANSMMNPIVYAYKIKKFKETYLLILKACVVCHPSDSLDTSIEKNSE
Kind of assay: Displacement of [125I]N6-(4-amino-3-iodobenzyl)adenosine-5'-N-methyluronamide from human A3AR expressed in HEK293T cells pre-incubated for 10 mins before radioligand addition and measured 90 mins after radioligand addition by micro beta scintillation counting analysis relative to control. Type of assay: cell-based, HEK-293T.

Assay [4] deals with Sodium-dependent dopamine transporter (Mus musculus) (UniProt Q61327). Kind of assay: (§1) Enhancing of [125I]RTI-55 binding to mouse DAT expressed in HEK293 cells preincubated for 10 mins followed by radioligand addition measured after 90 mins by micro beta scintillation counting analysis. Format: cell-based. The method in brief: (§2)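 Membranes preincubated 10 min at room temperature with compound in Krebs-HEPES buffer pH 7.4, then [125I]23 at fixed 45-50 pM for 90 min in the dark, filtered. […] EC50 and % control binding; mean ± SEM.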

For assay [5], the target named is T4, Sodium-dependent dopamine transporter (Mus musculus, UniProt Q61327). The assay is described as §1. Type of assay: cell-based. The method in brief:
as §2

In assay [6] the target is T1, Sodium-dependent dopamine transporter. Kind of assay: Inhibition of recombinant human DAT expressed in HEK293 cell […] as reduction in [3H]-DA uptake incubated for 22 mins by micro beta scintillation counting analysis.
For assay [7] the target is unchanged. As to the kind of experiment: Enhancing of [125I]RTI-55 binding to recombinant human DAT expressed in HEK293 cell membranes preincubated for 10 mins followed by radioligand addition measured after 90 mins by micro beta scintillation counting analysis. On the set-up: concentration or dose not given beside the values. The note with it: for EC50: read-out: EC50. In outline: (§3)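 Membranes of HEK-293 cells stably expressing hDAT, hNET or hSERT. […] Compound preincubated 10 min at room temperature, then [125I]23 (40-80 pM final) or [3H]26 (1-3 nM for DAT and NET, 10-13 nM for SERT) added. Incubated 90 min at room temperature in the dark, then filtered. EC50 or Ki; mean ± SEM.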

Assay [8] shares this target. As to the kind of experiment: Enhancing of [3H]mazindol binding to recombinant human DAT expressed in HEK293 cell membranes preincubated for 10 mins followed by radioligand addition measured after 90 mins by micro beta scintillation counting analysis. Further details: concentration or dose not given beside the values. Particulars: for EC50: read-out: EC50. In outline: as §3

Assay [9] concerns the target T5, Sodium-dependent serotonin transporter (Homo sapiens, UniProt P31645). As to the kind of experiment: Enhancing of [125I]RTI-55 binding to recombinant human SERT expressed in HEK293 cell membranes preincubated for 10 mins followed by radioligand addition measured after 90 mins by micro beta scintillation counting analysis. The note with it: for EC50: read-out: EC50.

The target in assay [10] is T4, Sodium-dependent dopamine transporter. Kind of assay: Inhibition of mouse DAT expressed in HEK293 cells assessed as reduction in [3H]-DA uptake. Type of assay: cell-based.
In assay [11] the target is T6, Sodium-dependent noradrenaline transporter (Homo sapiens, UniProt P23975). As to the kind of experiment: Enhancing of [125I]RTI-55 binding to recombinant human NET expressed in HEK293 cell membranes preincubated for 10 mins followed by radioligand addition measured after 90 mins by micro beta scintillation counting analysis. On the set-up: concentration or dose not given beside the values. Particulars: for EC50: read-out: EC50.

Assay [12] has as its target T1, Sodium-dependent dopamine transporter. As to the kind of experiment: Inhibition of [3H]WIN35,428 binding to recombinant human DAT expressed in HEK293 cell membranes at 10 uM pre-incubated for 10 mins before radioligand addition and measured 90 mins after radioligand addition by micro beta scintillation counting analysis relative to control.
The target in assay [13] is T6, Sodium-dependent noradrenaline transporter. As to the kind of experiment: Enhancing of [3H]mazindol binding to recombinant human NET expressed in HEK293 cell membranes preincubated for 10 mins followed by radioligand addition measured after 90 mins by micro beta scintillation counting analysis.
Assay [14] concerns the target T5, Sodium-dependent serotonin transporter. Kind of assay: Enhancing of [3H]mazindol binding to recombinant human SERT expressed in HEK293 cell membranes preincubated for 10 mins followed by radioligand addition measured after 90 mins by micro beta scintillation counting analysis.
Target sequence in this assay (P31645 whole entry): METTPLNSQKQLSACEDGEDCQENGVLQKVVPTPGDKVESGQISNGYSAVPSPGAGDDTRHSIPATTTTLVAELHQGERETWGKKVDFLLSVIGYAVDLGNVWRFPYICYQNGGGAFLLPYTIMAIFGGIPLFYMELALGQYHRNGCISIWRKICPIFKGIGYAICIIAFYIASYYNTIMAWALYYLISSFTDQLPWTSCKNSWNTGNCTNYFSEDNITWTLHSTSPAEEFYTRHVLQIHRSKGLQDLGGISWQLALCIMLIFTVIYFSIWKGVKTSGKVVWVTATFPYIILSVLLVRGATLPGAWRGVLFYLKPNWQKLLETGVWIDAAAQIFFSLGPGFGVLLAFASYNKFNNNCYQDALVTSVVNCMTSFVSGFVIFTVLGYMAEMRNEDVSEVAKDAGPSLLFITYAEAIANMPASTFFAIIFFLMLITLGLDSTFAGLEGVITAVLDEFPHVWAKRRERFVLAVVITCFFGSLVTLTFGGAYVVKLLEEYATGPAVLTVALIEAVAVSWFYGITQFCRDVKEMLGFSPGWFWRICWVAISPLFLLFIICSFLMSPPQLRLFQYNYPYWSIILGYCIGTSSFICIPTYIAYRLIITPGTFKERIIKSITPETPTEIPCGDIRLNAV
Assay [15] has as its target T6, Sodium-dependent noradrenaline transporter. As to the kind of experiment: Inhibition of recombinant human NET expressed in HEK293 […] assessed as reduction in [3H]-norepinephrine uptake incubated for 22 mins by micro beta scintillation counting analysis.
Assay [16] has as its target T1, Sodium-dependent dopamine transporter. As to the kind of experiment: Enhancing of [3H]WIN35,428 binding to recombinant human DAT expressed in HEK293 cell membranes pre-incubated for 10 mins before radioligand addition and measured 90 mins after radioligand addition by micro beta scintillation counting analysis relative to control.
Assay [17] addresses T7, 5-hydroxytryptamine receptor 2C (Homo sapiens, UniProt P28335).
T7 sequence (P28335 whole entry): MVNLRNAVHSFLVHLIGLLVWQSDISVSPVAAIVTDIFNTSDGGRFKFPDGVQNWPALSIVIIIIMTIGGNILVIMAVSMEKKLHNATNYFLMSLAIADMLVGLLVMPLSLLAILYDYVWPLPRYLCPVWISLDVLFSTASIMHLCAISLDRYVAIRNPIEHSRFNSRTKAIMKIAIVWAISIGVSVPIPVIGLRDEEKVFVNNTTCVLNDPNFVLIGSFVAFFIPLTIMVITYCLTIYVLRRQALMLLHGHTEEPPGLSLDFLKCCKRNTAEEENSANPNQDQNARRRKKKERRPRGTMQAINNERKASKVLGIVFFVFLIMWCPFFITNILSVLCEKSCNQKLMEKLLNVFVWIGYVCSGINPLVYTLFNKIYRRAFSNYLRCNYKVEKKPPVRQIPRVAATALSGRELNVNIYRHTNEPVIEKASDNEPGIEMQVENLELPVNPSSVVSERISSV
Kind of assay: Displacement of [3H]Mesulergine from human 5-HT2C receptor.

Assay [18] deals with T8, Adenosine receptor A3 (Mus musculus, UniProt Q61618).
T8 sequence (Q61618 whole entry): T2 sequence (whole entry)
Kind of assay: Displacement of [125I]N6-(4-amino-3-iodobenzyl)adenosine-5'-N-methyluronamide from mouse A3AR expressed in HEK293T cells pre-incubated for 10 mins before radioligand addition and measured 90 mins after radioligand addition by micro beta scintillation counting analysis relative to control. Type of assay: cell-based.

Each structure is given as a SMILES string. Activity calls are given as the source filed them. The rule behind the calls is not given here.

T1 sequence (Q01959 whole entry): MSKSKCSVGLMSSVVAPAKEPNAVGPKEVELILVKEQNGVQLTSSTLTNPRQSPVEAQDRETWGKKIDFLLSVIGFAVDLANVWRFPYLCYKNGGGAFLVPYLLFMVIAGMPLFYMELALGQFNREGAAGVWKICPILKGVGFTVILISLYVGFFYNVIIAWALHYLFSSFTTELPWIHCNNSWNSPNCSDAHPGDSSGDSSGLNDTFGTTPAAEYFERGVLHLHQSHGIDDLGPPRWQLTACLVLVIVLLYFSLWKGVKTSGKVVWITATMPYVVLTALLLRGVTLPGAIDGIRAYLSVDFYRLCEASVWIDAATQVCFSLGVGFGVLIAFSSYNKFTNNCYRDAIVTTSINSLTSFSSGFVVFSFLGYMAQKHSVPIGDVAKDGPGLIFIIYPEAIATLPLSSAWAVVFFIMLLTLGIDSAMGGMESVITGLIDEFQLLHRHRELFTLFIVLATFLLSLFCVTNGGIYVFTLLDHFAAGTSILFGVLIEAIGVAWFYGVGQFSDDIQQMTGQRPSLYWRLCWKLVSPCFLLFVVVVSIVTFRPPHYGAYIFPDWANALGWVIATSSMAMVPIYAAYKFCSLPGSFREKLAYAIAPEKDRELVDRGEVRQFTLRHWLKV
T6 sequence (P23975 whole entry): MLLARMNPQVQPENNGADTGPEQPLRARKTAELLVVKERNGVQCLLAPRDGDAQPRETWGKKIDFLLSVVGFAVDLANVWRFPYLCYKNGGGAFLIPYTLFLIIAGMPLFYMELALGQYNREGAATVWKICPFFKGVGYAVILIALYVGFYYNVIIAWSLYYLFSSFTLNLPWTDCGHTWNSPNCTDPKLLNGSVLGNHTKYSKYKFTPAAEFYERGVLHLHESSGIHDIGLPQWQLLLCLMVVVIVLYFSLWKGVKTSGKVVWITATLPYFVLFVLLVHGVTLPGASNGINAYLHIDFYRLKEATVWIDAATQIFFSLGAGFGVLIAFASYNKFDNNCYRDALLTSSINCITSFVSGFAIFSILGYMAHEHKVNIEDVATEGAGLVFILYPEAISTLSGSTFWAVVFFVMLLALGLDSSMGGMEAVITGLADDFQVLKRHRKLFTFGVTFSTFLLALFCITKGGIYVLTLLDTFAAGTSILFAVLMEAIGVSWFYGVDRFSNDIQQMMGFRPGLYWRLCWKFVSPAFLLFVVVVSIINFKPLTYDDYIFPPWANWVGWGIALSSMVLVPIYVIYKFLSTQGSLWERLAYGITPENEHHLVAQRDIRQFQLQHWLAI
T4 sequence (Q61327 whole entry): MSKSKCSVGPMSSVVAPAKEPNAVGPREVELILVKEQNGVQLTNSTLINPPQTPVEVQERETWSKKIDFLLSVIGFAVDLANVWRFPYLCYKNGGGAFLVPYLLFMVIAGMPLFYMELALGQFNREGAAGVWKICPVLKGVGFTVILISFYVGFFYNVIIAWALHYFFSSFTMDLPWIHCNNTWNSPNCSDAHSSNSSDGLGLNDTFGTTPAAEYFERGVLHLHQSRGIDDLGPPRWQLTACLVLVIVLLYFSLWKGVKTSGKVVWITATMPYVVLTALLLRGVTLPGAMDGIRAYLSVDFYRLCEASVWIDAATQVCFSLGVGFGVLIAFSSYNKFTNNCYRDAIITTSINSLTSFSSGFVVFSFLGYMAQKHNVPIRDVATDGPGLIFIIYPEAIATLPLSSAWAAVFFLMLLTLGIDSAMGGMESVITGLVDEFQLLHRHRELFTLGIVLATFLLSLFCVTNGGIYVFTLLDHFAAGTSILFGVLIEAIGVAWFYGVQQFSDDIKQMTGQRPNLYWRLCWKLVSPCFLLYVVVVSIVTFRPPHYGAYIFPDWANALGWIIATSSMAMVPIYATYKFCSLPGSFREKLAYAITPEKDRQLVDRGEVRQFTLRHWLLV
Sodium-dependent dopamine transporter (Mus musculus), sequence (Q61327 whole entry): as above

As for `CCNc1cc(C#Cc2ccc(Cl)s2)nc2c1ncn2[C@H]1[C@H](O)[C@H](O)[C@]2(C(=O)NC)C[C@H]12`, in assay [1], the result was inactive.
Compound `CNc1nc(C#Cc2ccc(Cl)s2)nc2c1ncn2[C@H]1[C@H](O)[C@H](O)[C@]2(C(=O)OCCCc3ccccc3)C[C@H]12` yielded an inhibition in assay [2] of 9%. In addition, the outcome in [1] was inactive.
For `CNc1nc(C#Cc2ccc(Cl)s2)nc2c1ncn2[C@H]1[C@H](O)[C@H](O)[C@]2(C(=O)OCCC3CCCCC3)C[C@H]12`, the inhibition in assay [2] was found to be 5%. The Ki at Adenosine receptor A3 [3] stood at 770 nM. Moreover, in assay [1], the outcome was inactive.
Consider `CCOC(=O)[C@@]12C[C@@H]1[C@@H](n1cnc3c(NC)nc(C#Cc4ccc(Cl)s4)nc31)[C@H](O)[C@@H]2O`, for which the Emax in assay [4] was 1560%. Besides, the half-maximal effective concentration (EC50) in [5] is 1070 nM; in assay [7], 34 nM; in assay [8], 267 nM; in assay [9], above 10000 nM; in assay [11], 490 nM; in assay [14], above 10000 nM. The compound further showed an inhibition in [2] of 45%. This compound also registered an inhibition constant Ki on Adenosine receptor A3 [3] of 14.5 nM. The figures for the IC50 in assay [6], in assay [10] and in assay [15] were 107 nM, 1170 nM and 3980 nM, respectively. The Activity in [7] came out at 434%; in assay [1] it was 539%; in [8] it was 455%; in assay [11], 365%. For the same compound, the outcome in [9] and in assay [13] was inactive. The inhibition entry in assay [12] was “inactive”.
In the case of `CNc1nc(C#Cc2ccc(Cl)s2)nc2c1ncn2[C@H]1[C@H](O)[C@H](O)[C@]2(C(=O)OC(C)C)C[C@H]12`, the values for the inhibition in [2] and in assay [12] were 30% and 36%, respectively. The results for the Ki (at Adenosine receptor A3 [3]; in assay [17]) were 42.9 nM and 430 nM, respectively. In addition, the result in assay [1] was inactive. In addition, the EC50 in assay [16] is above 1000 nM.
For the compound `CCOC(=O)[C@@]12C[C@@H]1[C@@H](n1cnc3c(NC)nc(C#Cc4ccc(Br)s4)nc31)[C@H](O)[C@@H]2O`, the results for the inhibitory constant (Ki) at Adenosine receptor A3 [3] and at Adenosine receptor A3 [18] were 6.42 nM and 1800 nM, respectively. Also, the Activity in assay [1] amounted to 430%. Moreover, the inhibition entry in assay [12] is “inactive”. In assay [16], the EC50 came out at 400 nM.
`CNc1nc(C#Cc2ccc(Cl)s2)nc2c1ncn2[C@H]1[C@H](O)[C@H](O)[C@]2(C(=O)OCCC(C)C)C[C@H]12` showed an inhibition in assay [2] of 32%. Also, the affinity on Adenosine receptor A3 [3], expressed as Ki, was 24.4 nM. The Activity in assay [1] worked out at 196%. Also, the inhibition entry in assay [12] was “inactive”.
Turning to `CCCOC(=O)[C@@]12C[C@@H]1[C@@H](n1cnc3c(NC)nc(C#Cc4ccc(Cl)s4)nc31)[C@H](O)[C@@H]2O`, the Ki on Adenosine receptor A3 [3] turned out to be 5.78 nM; at Adenosine receptor A3 [18] it was 2810 nM. The figures for the IC50 in assay [6] and in assay [15] were 1140 nM and 7900 nM, respectively. Further, the Activity in assay [7] stood at 461%; in [1], 426%; in assay [8], 347%; in [11] it was 302%. Moreover, the EC50 is 294 nM in assay [7]; 535 nM in assay [8]; above 10000 nM in [9]; 980 nM in assay [11]; above 10000 nM in assay [14]. In addition, the outcome in assay [9] and in assay [13] was inactive. In [12], the inhibition entry is “inactive”.
`CNc1nc(C#Cc2ccc(Cl)s2)nc2c1ncn2[C@H]1[C@H](O)[C@H](O)[C@]2(C(=O)NCCN)C[C@H]12` yielded an inhibition in [2] of 0%. The compound also showed a Ki on Adenosine receptor A3 [3] of 156 nM. The Activity in assay [1] was 136%. In addition, in assay [12], the inhibition result was “inactive”. The EC50 in assay [16] was above 1000 nM.
Turning to `CNc1nc(C#Cc2ccc(Br)s2)nc2c1ncn2[C@H]1[C@H](O)[C@H](O)[C@]2(C(=O)OC)C[C@H]12`, the inhibition in assay [2] was 57%. Also, the figures for the Ki (on Adenosine receptor A3 [3]; in assay [17]) were 8.56 nM and 258 nM, respectively. For the same compound, the IC50 was 246 nM in assay [6] and 3560 nM in assay [15]. Moreover, the Activity in assay [7] worked out at 374%; in [1], 370%; in assay [8] it was 520%; in assay [11] it was 293%. The concentration giving a half-maximal response (EC50) in assay [7] is 53.5 nM; in assay [8], 308 nM; in assay [9] it was above 10000 nM; in assay [11], 400 nM; in assay [14], above 10000 nM. The result in [9] and in assay [13] was inactive. In addition, the inhibition entry in [12] was “inactive”.
On to `CCCCOC(=O)[C@@]12C[C@@H]1[C@@H](n1cnc3c(NC)nc(C#Cc4ccc(Cl)s4)nc31)[C@H](O)[C@@H]2O`, for which, in [2], the inhibition was 54%. For the same compound, the Ki on Adenosine receptor A3 [3] stood at 17.5 nM. The Activity in [1] was determined as 285%. Also, the inhibition entry in assay [12] is “inactive”. For the same compound, in assay [16], the EC50 was found to be 1200 nM.
In assay [2], `CNc1nc(C#Cc2ccc(Cl)s2)nc2c1ncn2[C@H]1[C@H](O)[C@H](O)[C@]2(C(=O)O)C[C@H]12` returned an inhibition of 0%. Also, the Activity in [1] is 50%. For the same compound, the inhibition result in [12] is “inactive”. The EC50 in [16] was above 1000 nM.
